Source: the EternaBench riboswitch data

Test system: MS2 coat protein
Assay: apparent Kd, MS2 coat protein; higher = weaker binding; RNA-MaP array; theophylline 2 mM where present
Method in brief: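 Stalled E. coli RNA polymerase transcribed the designs on Illumina sequencing-chip clusters. SNAP-549-labelled MS2 coat protein was titrated from 0.7 or 1.5 nM, doubling to 3 µM, without and then with constant ligand, in 100 mM Tris-HCl pH 7.5, 80 mM KCl, 4 mM MgCl2, BSA, DTT, yeast tRNA and Tween-20. Per-cluster binding curves were fitted to green signal normalised to red-channel RNA signal and control-cluster median Fmax. The apparent Kd is the median of the filtered fits.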

[1] = designed as: OFF switch for theophylline, no ligand
[2] = ligand present: theophylline, designed as: OFF switch for theophylline
[3] = designed as: ON switch for theophylline, no ligand
[4] = ligand present: theophylline, designed as: ON switch for theophylline

Sequence: AGCCUCAUACAUGAGGAUCACCCAUGUGAUACCAGUCAGGAAACUGACCCUUGGCAGCGCAUGAGGAUCACCCAUGCGCGAGGCA
- apparent Kd [1]: 59.7 nM
- apparent Kd [2]: 113 nM

Sequence: GCUGUAAGUGCAGAUACCAGCAAGUGAGGUUUCAUAUGACAUGAGGAUCACCCAUGUAUCUGCCCUUGGCAGCUGCACUUACAGC
- apparent Kd [3]: 21.4 nM
- apparent Kd [4]: 15.2 nM

Sequence: UAAUAUCACAUAUUAUGGGUGUAAUGUGAUACCAGCUAGGAAACUAGCCCUUGGCAGCACAUGAGGAUCACCCAUGUAAGCUGUA
- apparent Kd [1]: 77.9 nM
- apparent Kd [2]: 49.7 nM

Sequence: ACAUCCAGGUUAAUCGUGGGCAUGGUCGAUACCAGUAUUUUAAUCUACCCUUGGCAGCGACAUGAGGAUCACCCAUGUGCGAUGA
- apparent Kd [1]: 24.6 nM
- apparent Kd [2]: 36.3 nM

Sequence: AGACAUGAGGAUCACCCAUGUAGUAUGGAUACCAGAUCCAGAUUUAUCCCUUGGCAGCUGUGGUACAGUGAUGGAUUGCUCCUAG
- apparent Kd [1]: 31 nM
- apparent Kd [2]: 40.8 nM

Sequence: CCUGCGUUUCUUUUCUUUCGCAGGAAUGAUACCAGUAGGGAAACCUACCCUUGGCAGCAUGGGUAACAUGAGGAUCACCCAUGUU
- apparent Kd [3]: 473 nM
- apparent Kd [4]: 82.2 nM

Sequence: UUGGUAGGACAGCUCAUAUAAGCAUGUGAUACCAGCUAGAAAACUAGCCCUUGGCAGCACUUUACAUGAGGAUCACCCAUGUCCC
- apparent Kd [1]: 165 nM
- apparent Kd [2]: 460 nM

Sequence: GGUGGUGGGACGGAUACCAGCCACCGCGGCAACGCAACAUGAGGAUCACCCAUGUUGGGUGGCCCUUGGCAGCUGUCCUGCGGCG
- apparent Kd [3]: 13.9 nM
- apparent Kd [4]: 13.1 nM

Sequence: UUAUUUAUAUUAGAUACCAGUUUAAUGGCCGCAAAUCCUGACAUGAGGAUCACCCAUGUAAGCCCUUGGCAGCUGGUAUGGGUUU
- apparent Kd [1]: 19.3 nM
- apparent Kd [2]: 20.7 nM

Sequence: ACGUCUCGAAAACUCGUAGUAACAAUAGAUACCAGUAGCGAGAGUUACCCUUGGCAGCUACAUGAGGAUCACCCAUGUACGAGGA
- apparent Kd [1]: 17.4 nM
- apparent Kd [2]: 17.2 nM

Sequence: AUCGUACCUGAUGAUACCAGCAUGUGAUCAUAACAUGAGGAUCACCCAUGUAAUCAGUGAUGCCCUUGGCAGCAUAGUCGAUACA
- apparent Kd [3]: 153 nM
- apparent Kd [4]: 55.9 nM

Sequence: CAGGUGCAGUCAGAUACCAGAUCUGCACAUGAGGAUCACCCAUGUGUAAUGAGUUCAAAGAUCCCUUGGCAGCUGUGUGAUCCGA
- apparent Kd [3]: 165 nM
- apparent Kd [4]: 193 nM

Sequence: CAAGAAGUAACUGAUACCAGUGUACUGACAUGAGGAUCACCCAUGUUGGGUUUUGUUGUACACCCUUGGCAGCAGAAUCUUCUUG
- apparent Kd [1]: 66.8 nM
- apparent Kd [2]: 90.5 nM

Sequence: GGUGGAGGCGUGGGACUUGUCUGAACGGAUACCAGCCACAUCACGGGCCCUUGGCAGCUGUACAUGAGGAUCACCCAUGUCGGUC
- apparent Kd [1]: 32.3 nM
- apparent Kd [2]: 93.7 nM

Sequence: AUCGUACCUGAUGAUACCAGCAUGUGCUCGUAACAUGAGGAUCACCCAUGUGAUCAGUAAUGCCCUUGGCAGCAUGAUCGGUACA
- apparent Kd [3]: 57.9 nM
- apparent Kd [4]: 14.3 nM

Sequence: AGCGACAUGCAUGAUACCAGCUACAUGAGGAUCACCCAUGUACGUCAGUAAUGACUGUGUAGCCCUUGGCAGCAUAGAGCAUGUC
- apparent Kd [1]: 18.3 nM
- apparent Kd [2]: 48.6 nM

Sequence: AGCGACAUGCGUGAUACCAGCUACAUGAGGAUCACCCAUGUAAGUAGGAAACUACUGUGUAGCCCUUGGCAGCAUAGUGCAUGUC
- apparent Kd [1]: 13.5 nM
- apparent Kd [2]: 41.5 nM

Sequence: CGAUACGUAACUGAUACCAGUGUACUGACAUGAGGAUCACCCAUGUUGGGUUUUGUUGUACACCCUUGGCAGCAGAAUCGUAUCG
- apparent Kd [1]: 67.5 nM
- apparent Kd [2]: 96.1 nM

Sequence: AAACUAACGAGAGGAAACCUCGAGGGUGAUACCAGCACAUAAGGGUGCCCUUGGCAGCACCGACGUACAUGAGGAUCACCCAUGU
- apparent Kd [3]: 162 nM
- apparent Kd [4]: 65 nM

Sequence: CAUACUUUAGUAUGACAUGUGGGCAGUGAUACCAGAUACGAAAGUAUCCCUUGGCAGCACAACAUGAGGAUCACCCAUGUAAUUA
- apparent Kd [3]: 29.6 nM
- apparent Kd [4]: 59.2 nM

Sequence: UCAUUUGAGUGAGAUGUAAGGUAUCAUGAUACCAGUAGAUAAUUAUACCCUUGGCAGCAUGACAUGAGGAUCACCCAUGUACAUG
- apparent Kd [1]: 11.1 nM
- apparent Kd [2]: 10.3 nM

Sequence: ACGAACGAUAGUGAUACCAGACGUACAUGAGGAUCACCCAUGUUUUGGGUAAGGUUAAUAGUCCCUUGGCAGCACUUUAAGUUCG
- apparent Kd [1]: 58.7 nM
- apparent Kd [2]: 398 nM
